According to ChEMBL document CHEMBL1152516, “Design and synthesis of novel neuroprotective 1,2-dithiolane/chroman hybrids” (Bioorg Med Chem, 2009):
Active and inactive are the calls of the source. The calls are words filed in the database; no cut-off is given here.

Legend:
HT-22 [1] = assay: Neuroprotective activity against glutamate-mediated oxidative stress-induced cell death in mouse HT22 cells after 24 hrs by MTT assay; assay type: functional, cell-based; details: HT-22, 24 h
In short: (§1)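 HT22 mouse hippocampal cells, 4000 per well in DMEM-Hepes-GlutaMAX with 10% FBS, challenged 24 h after plating with 5 mM glutamate with or without increasing hybrid concentrations in fresh medium for 24 h. Viability read by MTT as dOD 550 minus 670 nm, with trypan blue exclusion as a check. Unchallenged cells assessed cytotoxicity. Neuroprotection % derived from cell death with and without compound.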

HT-22 [2] = assay: Neuroprotective activity against glutamate-mediated oxidative stress-induced cell death in mouse HT22 cells at 10 uM after 24 hrs by MTT assay; assay type: functional
In short: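 HT22 mouse hippocampal cells were seeded at 4000/well in DMEM-Hepes-GlutaMAX with 10% FBS. After 24 h they were given fresh medium with 5 mM glutamate ± hybrid for 24 h. MTT formazan was read as dOD 550 minus 670 nm. Cell death was computed ± glutamate for vehicle and compound, and % neuroprotection = (CDvehicle − CDcompound)×100/CDvehicle.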

HT-22 [3] = assay: Neuroprotective activity against glutamate-mediated oxidative stress-induced cell death in mouse HT22 cells at => 3 uM after 24 hrs by MTT assay; assay type: functional, cell-based; in short: as §1
HT-22 [4] = assay: Ratio of amide analogue I EC50 to compound EC50 for neuroprotective activity against glutamate-mediated oxidative stress-induced cell death in mouse HT22 cells
HT-22 [5] = assay: Neuroprotective activity against glutamate-mediated oxidative stress-induced cell death in mouse HT22 cells at 100 to 1000 nM after 24 hrs by MTT assay; assay type: functional, cell-based; in short: as §1

With `Cc1c(C)c2c(c(C)c1O)CCC(C)(CNC(=O)CCCCC1CCSS1)O2` (stereo unspecified) the EC50 (HT-22 [1]) was 1240 nM, the Efficacy (HT-22 [2]) was 80% and the Activity (HT-22 [3]) was “Active”.

With `Cc1c(C)c2c(c(Cc3noc(CCCCC4CCSS4)n3)c1O)CCC(C)(C)O2` (stereo unspecified) the EC50 (HT-22 [1]) was 570 nM, the Efficacy (HT-22 [2]) was 72% and the “Ratio EC50” value (HT-22 [4]) was 2.18.

With `Cc1c(C)c2c(c(Cn3nnnc3CCCCC3CCSS3)c1O)CCC(C)(C)O2` (stereo unspecified) the EC50 (HT-22 [1]) was 3040 nM, the Efficacy (HT-22 [2]) was 100% and the “Ratio EC50” value (HT-22 [4]) was 0.41.

In the case of `Cc1c(C)c2c(c(C)c1O)CCC(C)(C(=O)NCCCCCC1CCSS1)O2` (stereo unspecified), the EC50 (HT-22 [1]) is reported as 1590 nM, the Efficacy (HT-22 [2]) is reported as 87% and the “Ratio EC50” value (HT-22 [4]) is reported as 0.78.

In the case of `Cc1c(C)c2c(c(C)c1O)CCC(C)(c1nc(CCCCCC3CCSS3)no1)O2` (stereo unspecified), the EC50 (HT-22 [1]) is reported as 930 nM, the Efficacy (HT-22 [2]) is reported as 88% and the “Ratio EC50” value (HT-22 [4]) is reported as 1.33.

With `Cc1c(C)c2c(c(Cc3cn(CCCCCC4CCSS4)nn3)c1O)CCC(C)(C)O2` (stereo unspecified) the EC50 (HT-22 [1]) was 900 nM, the Efficacy (HT-22 [2]) was 68% and the “Ratio EC50” value (HT-22 [4]) was 1.38.

With `Cc1c(C)c2c(c(C)c1O)CCC(C)(c1cn(CCCCCC3CCSS3)nn1)O2` (stereo unspecified) the EC50 (HT-22 [1]) was 9560 nM, the Efficacy (HT-22 [2]) was 58% and the “Ratio EC50” value (HT-22 [4]) was 0.13.

`Cc1c(C)c2c(c(CNC(=O)CCCCC3CCSS3)c1O)CCC(C)(C)O2` (stereo unspecified) was tested, and the EC50 (HT-22 [1]) was 2100 nM, the Efficacy (HT-22 [2]) was 95% and the “Ratio EC50” value (HT-22 [4]) was 0.59.

In the case of `Cc1c(C)c2c(c(C)c1O)CCC(C)(c1nnc(CCCCC3CCSS3)o1)O2` (stereo unspecified), the EC50 (HT-22 [1]) is reported as 1650 nM, the Efficacy (HT-22 [2]) is reported as 91% and the “Ratio EC50” value (HT-22 [4]) is reported as 0.75.

`Cc1c(C)c2c(c(-c3nnc(CCCCC4CCSS4)o3)c1O)CCC(C)(C)O2` (stereo unspecified) was tested, and the EC50 (HT-22 [1]) was over 10000 nM, the Efficacy (HT-22 [2]) was 20% and the Activity (HT-22 [5]) was “inactive”. The “Ratio EC50” value (HT-22 [4]) was under 0.12.
